Published values pooled from the literature.
Protocols differ between the studies behind these lines.
Target: Mitogen-activated protein kinase kinase kinase kinase 4 (MAP4K4, Homo sapiens, UniProt O95819)

Cn1cc(-c2cccc(N3CCc4c(sc5c4CC(C)(C)C5)C3=O)c2CO)cc(Nc2ccncn2)c1=O
inhibition (enzyme activity; inhibitor; 1 µM): 4%

COc1ncccc1-c1cnn2ccc(N3CCN(C(=O)OC(C)C)CC3)nc12
remaining binding (binding; competition with immobilised ligand; 1 µM): 83%

N#CC1(c2ccccn2)CCN(Cc2cc(C(=O)O)c(=O)n3ccccc23)CC1
remaining binding (cell-free assay; competition with immobilised ligand; 1 µM): 87%

CC(C)(C)c1cc(C=C(C#N)C#N)cc(Br)c1O
remaining activity (enzyme activity; inhibitor; 0.5 µM): 96.2%

Cn1cc(-c2cc(F)cc(N3CCn4c(cc5c4CCCC5)C3=O)c2CO)cc(Nc2ccc(N3CCN(C4COC4)CC3)cn2)c1=O
inhibition (enzyme activity; inhibitor; 0.1 µM): 23%

Cc1nn(C)cc1-c1nc2c(N3CCN(Cc4ccc(Cl)cc4)CC3)c(Cl)cnc2[nH]1
remaining binding (binding; competition with immobilised ligand; 1 µM): 88%

O=c1[nH]c2ccccc2n1C1CCN(Cc2ccc(-c3[nH]c4cc5ncnc5cc4nc3-c3ccccc3)cc2)CC1
remaining signal (cell-free assay; 0.5 µM): 99.5%

Cn1cncc1[C@](O)(COc1ccc(C#N)cc1-c1ccc(OC(F)(F)F)cc1)c1ccc(C#N)cc1
remaining binding (cell-free assay; competition with immobilised ligand; 1 µM): 100%

Nc1ncc(-c2nc(N3CCOCC3)nc(N3CCOCC3)n2)c(C(F)F)n1
remaining binding (binding; competition with immobilised ligand; 10 µM): 100%
